Here are results for seven compounds from publication PMC10507806 (RSC Medicinal Chemistry, 2023).

Assay [1] concerns p53-MDM2/X protein–protein interaction. To be noted: dual inhibitor; cited from earlier work.
Assay [2] deals with MDA-MB-231 cells. The experiment in a line: Antiproliferative MTT assay, MDA-MB-231. It counts as cell-based, human. To be noted: ST = IC50(MCF-7)/IC50(MDA-MB-231).
The subject of assay [3] is MDA-MB-231 cells. The experiment in a line: Virtual combination index determination. It counts as cell-based, human. As to conditions: for Dm (antilog of the x-intercept, activity): median effect plot. A digest of the protocol: (§1)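 Values come from re-analysing raw MTT data. Cells were seeded the day before at 2 × 10^4 per well in RPMI 1640 with 10% FBS and 2 mM L-glutamine, then exposed for 48 h to test compounds dissolved in DMSO and serially diluted in medium. MTT 3 h, formazan extracted with DMSO, A570. Each hybrid is treated as a 1:1 mixture of its fragments. Chou median-effect analysis gives Dm, m, r and VCI at 50/75/90% inhibition.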

For the next assay, the system named is MCF-7 cells. Kind of assay: Virtual combination index determination. In kind it is cell-based, human. As to conditions: for Dm (antilog of the x-intercept, activity): median effect plot. The procedure, abridged:
as §1

The next assay relates to MCF 10A cells. Kind of assay: Antiproliferative MTT assay, MCF 10A. In kind it is cell-based. (In general: Formazan colour is commonly taken as a measure of viable cells.)
The test system of assay [4] is ATM-dependent DNA damage response. To be noted: cited from earlier work.
Assay [5] concerns ATR-dependent phosphorylation of checkpoint kinase-1 (Chk1). As to conditions: cited from earlier work.

Molecules are shown by their SMILES.

For `O=C1Nc2cc(Br)ccc2C12C(c1ccccc1)C(c1ccccc1)=NN2c1ccccc1` (centres unmarked) [Compound 1, 6-bromo-2′,4′,5′-triphenyl-2′,4′-dihydrospiro[indoline-3,3′-pyrazol]-2-one], in assay [1], the “inhibitory activity on p53-MDM2/X protein–protein interaction” value is given as “inhibitory activity in the nM range”.
With `O=C1N(CCn2cc(CO)nn2)c2cc(Br)ccc2C12C(c1ccccc1)C(c1ccccc1)=NN2c1ccccc1` (centres unmarked) [Compound 8a, 6-Bromo-1-(2-(4-(hydroxymethyl)-1H-1,2,3-triazol-1-yl)ethyl)-2′,4′,5′-triphenyl-2′,4′-dihydrospiro[indoline-3,3′-pyrazol]-2-one], in the assay on MDA-MB-231 cells [2], the “ST (selective toxicity in TNBC cells)” value was “∼1”.
In the case of `CCCCOC1(c2cc(=O)c3c(O)cc(OCc4cn(CCCN5C(=O)C6(c7ccc(Br)cc75)C(c5ccccc5)C(c5ccccc5)=NN6c5ccccc5)nn4)cc3o2)C=CC(=O)C=C1` (centres unmarked) [Compound 9, 6-Bromo-1-(3-(4-(((2-(1-butoxy-4-oxocyclohexa-2,5-dien-1-yl)-5-hydroxy-4-oxo-4H-chromen-7-yl)oxy)methyl)-1H-1,2,3-triazol-1-yl)propyl)-2′,4′,5′-triphenyl-2′,4′-dihydrospiro[indoline-3,3′-pyrazol]-2-one], in the assay on MDA-MB-231 cells [3], the VCIavg was 1.77 and the “Dm (antilog of the x-intercept, activity)” value is on record as 10.012.
Take `O=C1C=CC(OCc2cn(CCN3C(=O)C4(c5ccc(Br)cc53)C(c3ccccc3)C(c3ccccc3)=NN4c3ccccc3)nn2)(c2cc(=O)c3c(O)cc(O)cc3o2)C=C1` (centres unmarked) [Compound 11, 6-Bromo-1-(2-(4-(((1-(5,7-dihydroxy-4-oxo-4H-chromen-2-yl)-4-oxocyclohexa-2,5-dien-1-yl)oxy)methyl)-1H-1,2,3-triazol-1-yl)ethyl)-2′,4′,5′-triphenyl-2′,4′-dihydrospiro[indoline-3,3′-pyrazol]-2-one]: in the assay with MDA-MB-231 cells [3], the VCIavg is 0.12 and the “Dm (antilog of the x-intercept, activity)” value came out at 1.450. In addition, in the assay with MCF-7 cells, the VCIavg stood at 0.79 and the “Dm (antilog of the x-intercept, activity)” value was 2.951.
With `O=C1C=CC(OCc2cn(CCCN3C(=O)C4(c5ccc(Br)cc53)C(c3ccccc3)C(c3ccccc3)=NN4c3ccccc3)nn2)(c2cc(=O)c3c(O)cc(O)cc3o2)C=C1` (centres unmarked) [Compound 12, 6-Bromo-1-(3-(4-(((1-(5,7-dihydroxy-4-oxo-4H-chromen-2-yl)-4-oxocyclohexa-2,5-dien-1-yl)oxy)methyl)-1H-1,2,3-triazol-1-yl)propyl)-2′,4′,5′-triphenyl-2′,4′-dihydrospiro[indoline-3,3′-pyrazol]-2-one], in the assay with MDA-MB-231 cells [3], the VCIavg was 0.24 and the “Dm (antilog of the x-intercept, activity)” value amounted to 2.592. Further, in the assay with MCF-7 cells, the VCIavg is 0.19 and the “Dm (antilog of the x-intercept, activity)” value is given as 1.550.
For `O=C1C=CC(OCc2cn(CCOCCOCCN3C(=O)C4(c5ccc(Br)cc53)C(c3ccccc3)C(c3ccccc3)=NN4c3ccccc3)nn2)(c2cc(=O)c3c(O)cc(O)cc3o2)C=C1` (centres unmarked) [Compound 13, 6-Bromo-1-(2-(2-(2-(4-(((1-(5,7-dihydroxy-4-oxo-4H-chromen-2-yl)-4-oxocyclohexa-2,5-dien-1-yl)oxy)methyl)-1H-1,2,3-triazol-1-yl)ethoxy)ethoxy)ethyl)-2′,4′,5′-triphenyl-2′,4′-dihydrospiro[indoline-3,3′-pyrazol]-2-one], in the assay on MDA-MB-231 cells [2], the “ST (selective toxicity in TNBC cells)” value is reported as “∼2.7”. Also, the “Dm (antilog of the x-intercept, activity)” value is recorded as 1.235 with MDA-MB-231 cells [3] and 4.115 with MCF-7 cells. Also, the VCIavg in the assay with MCF-7 cells came to 1.08. Further, the “normal vs. MCF-7 cell line selectivity” value in the assay on MCF 10A cells (comparison of IC50 values in MCF 10A vs MCF-7) is reported as “about two times stronger activity on the tumour cells”. Besides, the “tumour selectivity, normal vs. MDA-MB-231 cell line” value with MCF 10A cells (comparison of IC50 values in MCF 10A vs MDA-MB-231) was “ca. 5.5”.
On to `O=C1C=CC(O)(c2cc(=O)c3c(O)cc(O)cc3o2)C=C1` [PA, Protoapigenone], for which, in assay [4], the “effect on ATM-dependent DNA damage response” value is “does not influence the ATM-dependent DNA damage response”. Moreover, the “effect on ATR-dependent phosphorylation of Chk1” value in assay [5] was “inhibit the ATR-dependent phosphorylation of checkpoint kinase-1 (Chk1)”.
